# Values without a mark were called inactive.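 How the source made its calls: active means a dose-dependent rise in calcium signal, with potency and percent of maximal acetylcholine response fitted; inactive means the rest.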
# Biological target: Muscarinic acetylcholine receptor M5 (Homo sapiens) (UniProt P08912)
# Experiment: potentiation of ACh at human M5 – CHO cells, calcium fluorescence, counter-screen for M4 PAM project, dose response (AID 588747)
# Settings: CHO hM5, calcium Fluo-4 fluorescence, ACh EC20 potentiation; series mostly up to 30 µM; percent ACh max response: at the top concentration
# Procedure, shortened: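 Assay system: CHO cells expressing human muscarinic M5 receptor / Medium: HEPES-buffered HBSS, 2.5 mM probenecid / Reagent: acetylcholine at EC20, then acetylcholine at EC80 / Schedule: compound pre-incubation 144 s, EC80 ACh 86 s after EC20, 37 °C / Technique: calcium fluorescence with Fluo-4 AM dye / Controls: 1 mM acetylcholine as maximal response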
# Chain of Muscarinic acetylcholine receptor M5 (Homo sapiens) (P08912 whole entry, looked up): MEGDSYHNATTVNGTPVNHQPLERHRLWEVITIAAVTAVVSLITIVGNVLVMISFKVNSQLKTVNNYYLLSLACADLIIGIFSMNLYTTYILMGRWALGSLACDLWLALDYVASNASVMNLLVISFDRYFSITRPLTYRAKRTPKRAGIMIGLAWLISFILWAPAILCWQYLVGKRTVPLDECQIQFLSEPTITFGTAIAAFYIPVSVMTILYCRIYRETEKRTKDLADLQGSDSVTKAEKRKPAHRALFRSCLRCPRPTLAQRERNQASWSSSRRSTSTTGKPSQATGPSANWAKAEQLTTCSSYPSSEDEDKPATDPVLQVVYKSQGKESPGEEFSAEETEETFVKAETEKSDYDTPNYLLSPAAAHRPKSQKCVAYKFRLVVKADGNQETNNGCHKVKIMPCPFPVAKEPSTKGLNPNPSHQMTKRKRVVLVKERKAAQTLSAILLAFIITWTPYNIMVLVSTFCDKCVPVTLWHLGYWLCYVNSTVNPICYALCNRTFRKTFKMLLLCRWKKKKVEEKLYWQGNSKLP
row,Compound,percent ACh max response
1,Cc1nc2sc(C(=O)NCc3ccncn3)c(N)c2c(C)c1Cl,15.2
2,Cc1nc2sc(C(=O)NCc3nccs3)c(N)c2c(C)c1Cl,18.3
3,Cc1nc2sc(C(=O)NCCc3ccncc3)c(N)c2c(C)c1Cl,19.3
4,Cc1nc2sc(C(=O)NC3CC3)c(N)c2c(C)c1Cl,17.9
5,Cc1nc2sc(C(=O)NCc3cccc(F)c3F)c(N)c2c(C)c1Cl,16.2
